Target: yeast Hsp90 M705V
Assay: ITC of TPR-domain proteins with yeast Hsp90 M705V
Assay type: binding
Conditions: 300 μM CHIP injected into 30 μM yeast Hsp90 M705V, 30 °C, pH 8.0
In short: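 ITC: mouse CHIP or yeast Tah1 (His tags cleaved) at 300 µM was titrated as 9–11 injections of 27 µl into 30 µM yeast Hsp90 M705V. Runs were at 30 °C for CHIP and 4 °C for Tah1, in 20 mM Tris/HCl pH 8.0, 1 mM EDTA, 5 mM NaCl. Data were corrected for separately measured heat of dilution and fitted by nonlinear least squares for stoichiometry, binding constant and enthalpy.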

B1: CHIP: mouse C-terminal of Hsp70-interacting protein, TPR-domain co-chaperone involved in ubiquitylation of chaperone-bound client proteins (protein)
chain: MKGKEEKEGGARLGTGGGGSPDKSPSAQELKEQGNRLFVGRKYPEAAACYGRAITRNPLVAVYYTNRALCYLKMQQPEQALADCRRALELDGQSVKAHFFLGQCQLEMESYDEAIANLQRAYSLAKEQRLNFGDDIPSALRIAKKKRWNSIEERRIHQESELHSYLTRLIAAERERELEECQRNHEGHEDDGHIRAQQACIEAKHDKYMADMDELFSQVDEKRKKRDIPDYLCGKISFELMREPCITPSGITYDRKDIEEHLQRVGHFDPVTRSPLTQEQLIPNLAMKEVIDAFISENGWVEDY
modifications: left off: His-PreScission tag, end not stated, cleaved
B1 gave a Kd of 6.7 ± 0.62 µM.

From article PMC2865030 (Biochemical Journal, 2008)
